According to paper PMC6668347 (Bioorganic & medicinal chemistry, 2017):
Blank lines part the entries; values can stand above or below the compound they belong to.

Experiments:
[1] = molecular target: MELK (Homo sapiens, UniProt Q14680); assay: MELK kinase activity inhibition; type: biochemical; conditions: for change of MELK IC50 / activity relative to parent compound 6: weaker than 6 (higher IC50)
[2] = molecular target: T1, BMX/ETK (Homo sapiens, UniProt P51813); assay: Kinase panel IC50, BMX/ETK; type: biochemical
T1 sequence (P51813 1-675): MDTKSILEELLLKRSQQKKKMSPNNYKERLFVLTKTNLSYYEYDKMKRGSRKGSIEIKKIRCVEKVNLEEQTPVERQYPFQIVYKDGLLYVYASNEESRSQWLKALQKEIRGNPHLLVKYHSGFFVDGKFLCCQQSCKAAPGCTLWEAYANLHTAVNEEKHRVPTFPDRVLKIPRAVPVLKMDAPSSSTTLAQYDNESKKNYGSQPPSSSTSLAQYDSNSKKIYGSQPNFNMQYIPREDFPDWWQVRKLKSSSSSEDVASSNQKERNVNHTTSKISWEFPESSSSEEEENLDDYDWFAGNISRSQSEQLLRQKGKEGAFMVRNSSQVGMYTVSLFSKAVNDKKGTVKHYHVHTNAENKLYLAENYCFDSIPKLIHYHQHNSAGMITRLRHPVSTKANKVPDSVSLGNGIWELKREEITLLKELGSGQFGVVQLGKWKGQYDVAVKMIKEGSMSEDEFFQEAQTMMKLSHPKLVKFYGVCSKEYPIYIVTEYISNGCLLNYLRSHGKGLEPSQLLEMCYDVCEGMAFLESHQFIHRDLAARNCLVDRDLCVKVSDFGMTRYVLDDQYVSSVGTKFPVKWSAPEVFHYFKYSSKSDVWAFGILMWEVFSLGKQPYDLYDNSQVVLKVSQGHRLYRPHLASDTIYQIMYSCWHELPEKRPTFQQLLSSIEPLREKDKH

[3] = molecular target: JAK1 (Homo sapiens, UniProt P23458); assay: JAK kinase activity, JAK1; type: biochemical
JAK1, sequence (P23458 whole entry): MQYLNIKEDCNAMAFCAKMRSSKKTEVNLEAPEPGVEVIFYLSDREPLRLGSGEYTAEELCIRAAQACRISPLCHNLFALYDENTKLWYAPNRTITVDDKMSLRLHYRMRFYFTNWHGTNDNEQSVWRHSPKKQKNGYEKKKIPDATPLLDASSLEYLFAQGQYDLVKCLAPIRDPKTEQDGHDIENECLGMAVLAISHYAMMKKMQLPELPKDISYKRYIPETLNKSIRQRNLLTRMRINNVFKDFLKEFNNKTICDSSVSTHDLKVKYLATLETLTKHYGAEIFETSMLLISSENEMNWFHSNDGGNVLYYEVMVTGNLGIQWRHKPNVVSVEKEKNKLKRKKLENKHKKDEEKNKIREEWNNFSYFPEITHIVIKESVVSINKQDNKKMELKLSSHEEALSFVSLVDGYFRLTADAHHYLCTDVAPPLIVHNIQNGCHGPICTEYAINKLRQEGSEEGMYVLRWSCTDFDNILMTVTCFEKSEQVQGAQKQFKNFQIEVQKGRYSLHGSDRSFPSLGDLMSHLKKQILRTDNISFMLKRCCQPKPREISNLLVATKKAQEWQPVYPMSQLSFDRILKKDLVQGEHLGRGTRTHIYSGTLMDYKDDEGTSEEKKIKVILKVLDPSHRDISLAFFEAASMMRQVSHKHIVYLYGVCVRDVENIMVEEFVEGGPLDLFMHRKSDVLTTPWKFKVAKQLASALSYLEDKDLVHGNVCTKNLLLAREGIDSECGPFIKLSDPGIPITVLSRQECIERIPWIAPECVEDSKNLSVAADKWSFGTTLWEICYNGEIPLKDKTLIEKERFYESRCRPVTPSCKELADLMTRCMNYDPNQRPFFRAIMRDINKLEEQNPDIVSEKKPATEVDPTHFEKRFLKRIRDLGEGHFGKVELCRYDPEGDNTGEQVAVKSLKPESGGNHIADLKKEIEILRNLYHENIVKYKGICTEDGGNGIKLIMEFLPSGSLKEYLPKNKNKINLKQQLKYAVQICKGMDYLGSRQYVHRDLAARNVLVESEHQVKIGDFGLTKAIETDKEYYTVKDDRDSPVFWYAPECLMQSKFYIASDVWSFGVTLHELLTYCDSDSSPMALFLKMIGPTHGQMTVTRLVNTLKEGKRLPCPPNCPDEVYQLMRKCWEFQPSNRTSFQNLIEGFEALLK

[4] = molecular target: JAK2 (Homo sapiens, UniProt O60674); assay: JAK kinase activity, JAK2; type: biochemical
JAK2, sequence (O60674 whole entry): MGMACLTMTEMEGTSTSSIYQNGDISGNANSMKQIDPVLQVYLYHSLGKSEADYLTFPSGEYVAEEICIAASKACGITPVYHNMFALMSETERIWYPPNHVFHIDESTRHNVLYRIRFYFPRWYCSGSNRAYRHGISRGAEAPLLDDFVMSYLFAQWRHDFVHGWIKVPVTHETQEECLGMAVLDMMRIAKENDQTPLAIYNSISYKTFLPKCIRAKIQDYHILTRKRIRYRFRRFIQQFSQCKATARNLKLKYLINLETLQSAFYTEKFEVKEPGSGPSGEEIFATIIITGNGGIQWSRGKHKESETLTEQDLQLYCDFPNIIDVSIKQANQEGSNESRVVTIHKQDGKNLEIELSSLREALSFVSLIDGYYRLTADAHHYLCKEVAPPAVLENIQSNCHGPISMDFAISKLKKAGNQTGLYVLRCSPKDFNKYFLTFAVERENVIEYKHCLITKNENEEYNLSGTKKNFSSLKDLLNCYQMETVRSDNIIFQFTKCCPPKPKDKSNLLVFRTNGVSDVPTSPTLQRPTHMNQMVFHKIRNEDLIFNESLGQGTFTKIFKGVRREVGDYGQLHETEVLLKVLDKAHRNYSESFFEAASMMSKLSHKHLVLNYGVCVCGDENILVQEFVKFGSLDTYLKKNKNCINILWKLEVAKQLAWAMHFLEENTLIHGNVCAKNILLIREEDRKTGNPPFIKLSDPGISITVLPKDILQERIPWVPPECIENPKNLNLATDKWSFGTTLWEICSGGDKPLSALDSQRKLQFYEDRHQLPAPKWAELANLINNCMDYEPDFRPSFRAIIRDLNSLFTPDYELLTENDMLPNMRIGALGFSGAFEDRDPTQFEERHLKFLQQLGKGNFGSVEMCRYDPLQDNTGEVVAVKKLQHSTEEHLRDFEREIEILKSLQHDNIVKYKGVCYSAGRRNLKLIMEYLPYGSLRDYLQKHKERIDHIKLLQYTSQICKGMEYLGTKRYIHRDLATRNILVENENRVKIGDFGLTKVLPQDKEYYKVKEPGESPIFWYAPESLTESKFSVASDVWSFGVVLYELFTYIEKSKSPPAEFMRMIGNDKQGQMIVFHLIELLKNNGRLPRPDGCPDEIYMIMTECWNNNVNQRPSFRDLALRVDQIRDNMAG

[5] = molecular target: T2, JAK3 (Homo sapiens, UniProt P52333); assay: JAK kinase activity, JAK3; type: biochemical
T2 sequence (P52333 1-1124): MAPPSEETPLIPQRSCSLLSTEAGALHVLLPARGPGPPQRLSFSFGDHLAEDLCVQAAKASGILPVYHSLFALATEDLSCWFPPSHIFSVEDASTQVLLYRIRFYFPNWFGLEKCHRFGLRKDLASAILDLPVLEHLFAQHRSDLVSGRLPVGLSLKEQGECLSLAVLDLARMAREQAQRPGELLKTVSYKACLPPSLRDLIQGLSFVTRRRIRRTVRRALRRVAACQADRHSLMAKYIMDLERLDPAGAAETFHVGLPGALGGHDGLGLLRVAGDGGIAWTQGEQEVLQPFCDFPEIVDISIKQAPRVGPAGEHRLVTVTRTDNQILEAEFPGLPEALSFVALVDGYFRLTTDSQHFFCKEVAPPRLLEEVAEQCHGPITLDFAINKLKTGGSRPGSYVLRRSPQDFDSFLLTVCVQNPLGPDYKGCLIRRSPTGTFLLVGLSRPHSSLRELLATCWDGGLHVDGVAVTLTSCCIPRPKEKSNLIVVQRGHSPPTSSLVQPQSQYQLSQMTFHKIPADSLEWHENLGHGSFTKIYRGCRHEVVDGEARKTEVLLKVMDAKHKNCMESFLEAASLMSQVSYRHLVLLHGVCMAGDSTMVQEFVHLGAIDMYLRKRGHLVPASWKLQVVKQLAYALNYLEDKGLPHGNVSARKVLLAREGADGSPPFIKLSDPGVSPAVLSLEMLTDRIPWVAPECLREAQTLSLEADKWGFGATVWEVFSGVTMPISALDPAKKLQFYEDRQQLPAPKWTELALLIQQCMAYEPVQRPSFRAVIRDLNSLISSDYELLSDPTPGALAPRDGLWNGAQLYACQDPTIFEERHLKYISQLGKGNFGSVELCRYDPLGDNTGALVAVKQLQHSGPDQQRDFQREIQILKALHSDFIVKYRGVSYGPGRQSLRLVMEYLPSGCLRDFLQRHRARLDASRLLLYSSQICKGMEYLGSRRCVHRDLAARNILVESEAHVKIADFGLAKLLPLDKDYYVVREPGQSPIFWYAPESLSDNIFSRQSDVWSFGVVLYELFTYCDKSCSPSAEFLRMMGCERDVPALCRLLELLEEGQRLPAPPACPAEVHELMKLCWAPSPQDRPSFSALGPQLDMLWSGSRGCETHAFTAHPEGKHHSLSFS

[6] = system: p21WAF1/CIP1; assay: Western blot of p21 levels; type: cell-based; conditions: 5 μM, from 4 h, sustained over 48 h
[7] = system: cyclin A2; assay: Western blot of cyclin A2 levels; type: cell-based; conditions: over 48 h
[8] = system: p53; assay: Western blot of p53 levels; type: cell-based
[9] = system: phospho p53 (Ser15); assay: Western blot of p53 Ser15 phosphorylation; type: cell-based; conditions: MDA-MB-468 cells, over 48 h
[10] = system: MDMX; assay: Immunoblot of MDMX levels; type: cell-based; conditions: MDA-MB-231 cells, increasing concentration
In short: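 MDA-MB-231 cells (DMEM, 10% FBS, 37 °C, 5% CO2) were exposed to rising test compound concentrations. Whole-cell RIPA lysates with protease and phosphatase inhibitors were prepared, and 30 µg protein was resolved by 10% SDS-PAGE and moved to nitrocellulose. Blots were probed with primary antibody overnight at 4 °C, then with IRDye 800 anti-mouse or Alexa Fluor 680 anti-rabbit IgG for 1 h at RT. Bands were read by infrared imaging.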

[11] = system: phospho STAT3 (Tyr705); assay: Western blot of STAT3 phosphorylation; type: cell-based
[12] = system: phospho Akt; assay: Western blot of Akt phosphorylation; type: cell-based
[13] = system: survivin; assay: Western blot of survivin levels; type: cell-based; conditions: sustained over 48 h
[14] = system: Bcl-XL; assay: Western blot of Bcl-XL levels; type: cell-based
[15] = system: LC3B-II; assay: Autophagy assay; type: cell-based; conditions: for LC3B-II levels: 4 h, 6 at 5 μM, BafA1 at 100 nM, versus DMSO
In short: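 MDA-MB-231 or MDA-MB-468 cells in DMEM with 10% FBS at 37 °C, 5% CO2, treated 4 h with test compound or DMSO vehicle. Hypoxia (1% O2) served as the autophagy positive control. Bafilomycin A1 (100 nM) was added 4 h before harvest. Cells were lysed in NP40 buffer with protease and phosphatase inhibitors, run on SDS-PAGE and transferred to PVDF. Blots were probed overnight at 4 °C with anti-LC3B (1:3000), then HRP secondary (1:10,000), with ECL detection of LC3B-I and LC3B-II.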

MELK, sequence (Q14680 whole entry): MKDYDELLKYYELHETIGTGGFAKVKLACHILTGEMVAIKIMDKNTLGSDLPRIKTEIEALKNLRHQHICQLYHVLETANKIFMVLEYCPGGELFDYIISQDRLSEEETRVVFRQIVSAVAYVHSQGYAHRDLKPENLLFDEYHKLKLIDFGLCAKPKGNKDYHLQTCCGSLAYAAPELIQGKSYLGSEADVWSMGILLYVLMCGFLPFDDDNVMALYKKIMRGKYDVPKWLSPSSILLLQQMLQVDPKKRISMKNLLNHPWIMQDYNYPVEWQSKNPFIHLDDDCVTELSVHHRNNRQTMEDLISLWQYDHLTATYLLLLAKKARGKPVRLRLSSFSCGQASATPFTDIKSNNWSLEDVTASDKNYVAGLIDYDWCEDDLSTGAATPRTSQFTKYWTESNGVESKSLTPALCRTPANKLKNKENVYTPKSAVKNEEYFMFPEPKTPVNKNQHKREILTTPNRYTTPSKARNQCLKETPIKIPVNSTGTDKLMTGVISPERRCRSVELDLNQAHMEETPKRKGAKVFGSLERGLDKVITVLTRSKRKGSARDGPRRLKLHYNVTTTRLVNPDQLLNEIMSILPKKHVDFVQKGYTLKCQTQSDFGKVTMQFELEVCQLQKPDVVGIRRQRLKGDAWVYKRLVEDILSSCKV

IC50 [1]: ~1000 nM | IC50 [2]: ~1000 nM | inhibition of JAK kinase activity (JAK1) [3]: lack of inhibition | inhibition of JAK kinase activity (JAK2) [4]: lack of inhibition | inhibition of JAK kinase activity (JAK3) [5]: lack of inhibition
Structure (SMILES): CCN(CC)CCCC(C)Nc1nc(/C=C/c2c(Cl)cc(Cl)cc2Cl)nc2ccc(N)cc12 (stereo not shown) [Compound 6, (E)-N^4-(5-(diethylamino)pentan-2-yl)-2-(2,4,6-trichlorostyryl) quinazoline-4,6-diamine]
p21WAF1/CIP1 level ([6]; MDA-MB-231 cells): up-regulated | p21WAF1/CIP1 level ([6]; MDA-MB-468 cells): up-regulated | cyclin A2 level ([7]; MDA-MB-231 cells): down-regulated | cyclin A2 level ([7]; MDA-MB-468 cells): down-regulated | p53 levels ([8]; MDA-MB-231 cells): does not affect | p53 levels ([8]; MDA-MB-468 cells, over 48 h): no effect | phosphorylation at Ser15 of p53 [9]: inhibited | MDMX levels [10]: increase | STAT3 phosphorylation ([11]; MDA-MB-231 cells, levels recover more slowly): inhibited | STAT3 phosphorylation ([11]; MDA-MB-468 cells): inhibited | STAT3 phosphorylation, time course ([11]; MDA-MB-468 cells, at 4 h, levels restored after 8 h): completely inhibited | Akt phosphorylation [12]: no effect | survivin level ([13]; MDA-MB-231 cells): down-regulation | survivin level ([13]; MDA-MB-468 cells): down-regulation | Bcl-XL expression ([14]; MDA-MB-231 cells): reduced expression | Bcl-XL expression ([14]; MDA-MB-468 cells): reduced expression | LC3B-II levels ([15]; MDA-MB-231 cells): pronounced increase | LC3B-II levels ([15]; MDA-MB-468 cells): pronounced increase | autophagic flux ([15]; MDA-MB-468 or MDA-MB-231 cells, LC3B-II not further increased by co-treatment with BafA1): inhibiting autophagic flux

change of MELK IC50 / activity relative to parent compound 6 [1]: twofold reduction
Structure (SMILES): Nc1ccc2nc(/C=C/c3ccc(C(F)(F)F)cc3)nc(NCCCN3CCOCC3)c2c1 [Compound 20]

Structure (SMILES): CO/C1=C\C(C)=C\[C@@H](C)[C@@H](O)[C@@H](C)C/C(C)=C/C=C/[C@H](OC)[C@@H]([C@@H](C)[C@@H](O)[C@H](C)[C@@]2(O)C[C@@H](O)[C@H](C)[C@@H](C(C)C)O2)OC1=O [BafA1, Bafilomycin A1, reference compound]
LC3B-II levels ([15]; MDA-MB-231 cells): more modest increase | LC3B-II levels ([15]; MDA-MB-468 cells): substantial increase

change of MELK IC50 / activity relative to parent compound 6 [1]: little effect
Structure (SMILES): CCN(CC)CCCCNc1nc(/C=C/c2c(Cl)cc(Cl)cc2Cl)nc2ccc(N)cc12 [Compound 18, (E)-N^4-(4-(diethylamino)butyl)-2-(2,4,6-trichlorostyryl) quinazoline-4,6-diamine]
